Runt-SMMHC FRET: Runt domain-CBFb-SMMHC interaction inhibition; AID 1434; inhibition, % at 20 µM; 220,000 tested, 0.74% active; Q01196+Q13951; Cerulean-Runt/Venus-CBFb-SMMHC FRET ratio 530/480, 1 h;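 active means mean inhibition across duplicate retests at 20 µM reaching about 50%, limit read from the data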;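 further: 0% = DMSO wells and 100% = wells with excess untagged CBFb-SMMHC; inhibitors lower the FRET ratio by blocking Runt binding to CBFb-SMMHC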
proKLK7 act: activators of human kallikrein-7 zymogen; purified proKLK7, EDANS-DABCYL substrate fluorescence; 100% is mature enzyme control, 0% vehicle; 370,000 tested, 0.9% active; AID 652039; activation, % at 7 µM;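 active means activation above the mean of all tested compounds plus 3 SD, computed per campaign excluding outliers beyond control limits, cut at about 13% in these data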
Target sequence (P49862 whole entry, looked up): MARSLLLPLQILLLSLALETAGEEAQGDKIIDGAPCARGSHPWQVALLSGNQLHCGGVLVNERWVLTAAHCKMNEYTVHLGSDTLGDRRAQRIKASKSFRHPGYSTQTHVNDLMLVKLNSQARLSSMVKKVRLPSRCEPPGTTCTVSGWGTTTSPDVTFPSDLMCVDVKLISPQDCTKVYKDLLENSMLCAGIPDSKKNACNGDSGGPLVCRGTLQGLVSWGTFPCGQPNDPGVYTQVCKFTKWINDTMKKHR
RanGTP-Imp inh: disruptors of Ran-importin-beta complex formation – biochemical, FRET, CFP-Ran, YFP-importin-beta, homogeneous, primary screen | cell-free CFP-Ran/YFP-importin-beta FRET ratio | inhibition, % (no concentration beside the values) | 300,000 tested, 1.1% active;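 active means more than half of the replicate wells show a fall in the fluorescence ratio signal beyond about 16%, limit read from the data, passing the limit was not always enough; inconclusive means exactly half of the replicate wells pass the set limit; inactive means fewer than half of replicates pass the limit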;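 further: 0% = DMSO wells and 100% = Ran loaded with GDP instead of GTP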
Runt-CBFb FRET: inhibitors of human RUNX1 Runt domain binding to CBFb | Q01196+Q13951 | Cerulean-Runt/Venus-CBFb FRET ratio 530/480, 1 h | inhibition, % at 20 µM | 220,000 tested, 0.46% active | AID 1496;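 active means inhibition over about 50% at 20 µM in the single-dose screen, limit read from the data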;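 further: 0% = DMSO wells and 100% = excess unlabeled CBFb competitor control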
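test system = Cerulean-Runt domain fusion protein, energy donor | probe or stimulus = Venus-CBFb binding partner, 100 nM | incubation = two 1 h room-temperature incubations shielded from light | detection = fluorescence energy transfer, 422 nm excitation, 530/480 nm emission | measure = loss of energy transfer signal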
MEX-5 binding: C. elegans MEX-5 TCR-2 RNA binding activity; MEX-5/FITC-TCR2 RNA binding, fluorescence polarization; stronger effect = lower value; AID 1832; 300,000 tested, 0.38% active; Q9XUB2; activity score (negative = inhibition of binding), % at 10 µM;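 active means inhibition past about -25% in most replicates, and total fluorescence under double the plate's negative control median, limit read from the data; inconclusive means replicates evenly split on the limit, or fluorescence at least double controls; inactive means too little inhibition in most replicates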;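 further: 0% = DMSO and -100% = 5 µM competing unlabeled TCR2 RNA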
Target sequence (Q9XUB2 whole entry, looked up): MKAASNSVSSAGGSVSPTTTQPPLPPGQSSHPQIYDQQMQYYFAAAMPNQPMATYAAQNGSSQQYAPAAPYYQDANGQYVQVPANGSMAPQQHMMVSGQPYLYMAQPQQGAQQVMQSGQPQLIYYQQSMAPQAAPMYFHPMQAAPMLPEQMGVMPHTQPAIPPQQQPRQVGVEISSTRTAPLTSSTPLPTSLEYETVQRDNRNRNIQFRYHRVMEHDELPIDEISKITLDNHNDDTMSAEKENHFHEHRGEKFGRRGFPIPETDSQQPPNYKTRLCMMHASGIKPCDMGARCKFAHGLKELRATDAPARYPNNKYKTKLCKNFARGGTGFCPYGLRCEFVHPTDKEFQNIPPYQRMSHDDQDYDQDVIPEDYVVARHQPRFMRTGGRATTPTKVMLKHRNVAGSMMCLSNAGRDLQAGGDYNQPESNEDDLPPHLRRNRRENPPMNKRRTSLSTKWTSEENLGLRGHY
* marks the source's active call; other numbers are inactive results; ? = inconclusive; / = not tested or not shown. Shown are actives, neighbours in structure and some others; about 2.1% of the full set was active somewhere.

SMILES | Runt-SMMHC FRET | proKLK7 act | RanGTP-Imp inh | Runt-CBFb FRET | MEX-5 binding
COC(=O)Cn1cc(C=C2C(=O)N(C)C(=O)N(C)C2=O)c2ccccc21 | / | -0.1 | 1.5 | / | -80.1*
CCC(C)NC(=O)c1c(N)n(CC2CCCO2)c2nc3ccccc3nc12 (configuration not stated) | 99.9* | -35.8 | 4.6 | 11.5 | /
C=CCn1c(O)c(C(CC)=Nc2ccc(N(C)C)cc2)c(=O)[nH]c1=O | -0.1 | 1.0 | -1.6 | 21.5 | -1.1
CN(C)[C@@H]1C(=O)C(C(N)=O)=C(O)[C@@]2(O)C(=O)C3=C(O)c4c(O)cccc4[C@@](C)(O)[C@H]3C[C@@H]12 | / | / | -0.5 | / | -58.7*
O=[N+]([O-])c1ccc(NCc2ccccc2)c2nonc12 | -263.4 | 3.6 | -216.7 | -329.2 | -35.7*
CCC(C)NC(=O)c1c(N)n(Cc2ccc3c(c2)OCO3)c2nc3ccccc3nc12 (configuration not stated) | 25.9 | -4.3 | 60.4* | 4.7 | -6.4
CCCCC(=O)N/N=C/c1c(O)n(Cc2ccco2)c(=O)[nH]c1=O | 0.1 | -0.5 | 3.4 | 5.8 | -2.6
CN1C(=O)NC(=O)/C(=C\c2ccc([N+](=O)[O-])o2)C1=O | -8.3 | / | ? | 5.8 | -61.0*
O=C1N[C@H](Cc2ccccc2)C(=O)N2[C@@H]3[C@H](C[C@@H]12)c1ccccc1N3OOSc1ccccc1 | / | -0.1 | -0.7 | / | -0.8
CC(C)(O)[C@H]1O[C@H]2CC[C@@]3(C)[C@@](O)(CC[C@H]4Cc5c([nH]c6ccccc56)[C@@]43C)C2=CC1=O | -5.9 | / | -3.5 | -0.4 | -27.7*
N/C(=N\N=C/c1ccc(-c2ccc(O)c(C(=O)O)c2)o1)N[N+](=O)[O-] | 31.3 | 8.4 | -2.5 | 45.8 | -29.4*
CC(Cc1ccc(O)cc1)NCC(O)c1ccc(O)c(O)c1 (configuration not stated) | / | 2.1 | / | / | /
CC(C)c1ccc(-n2c(O)c(/C=N/NC(=O)c3ccccc3O)c(=O)[nH]c2=S)cc1 | 58.8* | 0.4 | 3.1 | 20.7 | /
Nc1ccccc1Cl | / | 0.7 | / | / | /
CCCCOCCCn1c(N)c(C(=O)OC(C)COC)c2nc3ccccc3nc21 (configuration not stated) | 127.7* | -18.5 | 5.4 | 41.2 | 1.9
NS(=O)(=O)c1ccc(-c2ccc(C=C3C(=O)NC(=S)NC3=O)o2)cc1 | / | 1.1 | 4.5 | / | -49.2*
O=C(O)c1nn(Cc2ccc(Cl)cc2)c2ccccc12 | / | 0.3 | / | / | /
CC12CN3CCN(CC(C3)/C1=N/NC(N)=O)C2 | -0.1 | -0.2 | 1.7 | 0.6 | 1.1
N#CCCn1cc(C(=O)Nc2ccc(F)cc2)c(-c2ccccc2)n1 | / | -0.1 | 0.5 | / | 2.6
O=C(N/N=C/c1c(O)n(Cc2ccco2)c(=O)[nH]c1=O)c1ccccc1O | 2.8 | -0.6 | -2.5 | 3.8 | -26.8*
O=[N+]([O-])c1ccc(C2[C@H]3C(c4ccccc4)=NC4(CCCCC4)N23)cc1 (some centres not stated) | -0.9 | 0.0 | ? | 1.0 | -1.5
COCCCn1c(N)c(C(=O)Nc2sc3c(c2C(=O)OC)CCCC3)c2nc3ccccc3nc21 | 8.2 | -1.1 | 11.6 | 93.1* | -5.7
CNCC(=O)c1ccccc1 | / | / | -0.3 | / | -1.8
C[n+]1c(-c2ccccc2)c2cc(N)ccc2c2ccc(N)cc21 | / | 5.6 | 3.3 | / | -90.3*
COc1cc(C2(C#N)CCN(C)CC2)cc(OC)c1OC | / | 0.2 | / | / | /
SMILES | Runt-SMMHC FRET | proKLK7 act | RanGTP-Imp inh | Runt-CBFb FRET | MEX-5 binding
CCC(C)NC(=O)c1c(N)n(CCCOC)c2nc3ccccc3nc12 (configuration not stated) | 20.1 | -29.2 | 112.5* | -9.6 | -2.1
Cc1nc2ccc(P(=O)(O)O)cc2s1 | 23.8 | / | 0.3 | 38.2 | -3.3
COC(=O)Cn1cc(/C=C2\C(=O)NC(=O)N(c3ccccc3)C2=O)c2ccccc21 | / | -0.3 | -2.0 | / | -42.7*
C#C[C@]1(O)CCC2C3CCC4=C/C(=N/OCC(=O)NC(C)C(=O)NC(CCSC)C(=O)O)CC[C@]4(C)C3CC[C@@]21C (some centres not stated) | / | 0.2 | 1.5 | / | 2.5
Cc1ccc2c(c1Cl)NC(C(=O)O)C1CC(Sc3ccccc3[N+](=O)[O-])C(Cl)C21 (configuration not stated) | -14.5 | / | 0.6 | 20.0 | -1.9
COc1ccc(OC)c(N=Cc2c(O)n(Cc3ccccc3)c(=S)[nH]c2=O)c1 | -26.2 | -0.9 | -5.3 | -129.3 | -47.0*
COc1ccc2c3c([nH]c2c1)C(C)NCC3 (configuration not stated) | 85.4* | 8.3 | ? | 20.9 | 1.4
Cc1ccc(N2C(=O)NC(=O)/C(=C\c3cn(CC(=O)O)c4ccccc34)C2=O)cc1 | / | -0.2 | 0.6 | / | ?
Cc1ccc2c(c1)NP(=S)(Oc1ccccc1)N2 (configuration not stated) | / | 0.8 | / | / | /
CCN(CC)C(=O)c1ccc(N(Cc2ccccc2)S(C)(=O)=O)cc1 | / | -0.1 | 0.9 | / | 0.6
O=C1NC(=O)N(c2ccccc2)C(=O)/C1=C\c1ccc([N+](=O)[O-])o1 | 8.2 | / | -1.7 | 11.4 | -2.0
CC(C)CCNC(=O)c1c(N)n(CC2CCCO2)c2nc3ccccc3nc12 (configuration not stated) | 20.5 | -9.8 | 92.7* | 1.5 | -1.0
CSc1nc(N)c(N=Nc2ccc([As](=O)(O)O)cc2)c(=O)[nH]1 | 15.9 | -0.2 | -1.1 | 24.3 | -33.5*
CCN(CC)C(=O)c1ccc2c(c1)C1C=CCC1C(C(=O)O)N2 (configuration not stated) | / | 0.0 | 0.0 | / | -55.7*
O=c1[nH]c(=O)n(-c2cccc(Cl)c2)c(O)c1/C=N/c1ccccn1 | -1.6 | -1.6 | 3.9 | 0.4 | -28.8*
COc1ccc(Cn2c(O)c(C=Nc3c(C)n(C)n(-c4ccccc4)c3=O)c(=O)[nH]c2=O)cc1 | 1.6 | -0.2 | 2.3 | -2.7 | 2.6
CN1C(=O)NC(=O)/C(=C/c2ccc([N+](=O)[O-])o2)C1=O | 18.7 | 0.4 | -8.8 | 9.2 | -43.4*
C/C=C/CC#N | / | -0.6 | / | / | /
CCOC(=O)c1c(C)n(Cc2ccc3c(c2)OCO3)c2ccc(O)cc12 | -0.7 | 1.3 | -3.2 | 0.9 | -1.9
CCN(CC)C(=O)c1ccc2c(c1)C1C(Cl)C(Sc3ccccc3[N+](=O)[O-])CC1C(C(=O)O)N2 (configuration not stated) | 1.5 | / | 0.9 | 10.6 | -56.0*
COC(=O)C1=C(c2ccc(F)cc2F)C[C@@H]2CC[C@H]1N2C(=O)NCCOc1ccccc1 | / | 0.5 | / | / | /
NS(=O)(=O)c1ccc(-c2ccc(C=C3C(=O)NC(=O)NC3=O)o2)cc1 | / | -0.1 | -2.2 | / | -2.3
COc1ccc2c(c1)NP(=S)(Oc1ccccc1)N2 (configuration not stated) | -5.8 | -0.5 | -2.2 | 29.6 | -46.5*
O=[N+]([O-])c1ccc(N2CCCCCC2)c2nonc12 | / | 2.2 | -59.5 | / | ?

Bioassay records: PubChem BioAssay, several laboratories
